Data taken from ChEMBL document CHEMBL1127427, “Effect of molecular manipulation on the estrogenic activity of a brain-targeting estradiol chemical delivery system” (J Med Chem, 1994).

How the values were obtained:
Rattus norvegicus [1] = test: Compound is evaluated for effect on serum estradiol, 14 days subsequent to a single intravenous dose determined by means of a radioimmunoassay; type: functional, organism-based
Method in brief: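 Adult male Sprague-Dawley rats (175–200 g), conscious and restrained, given a single tail-vein iv injection of 0.025 mmol/kg (equal to 5 mg/kg E2-CDS) or DMSO vehicle (0.5 mL/kg). Serum taken at day 14. Estradiol measured in duplicate by Coat-a-Count RIA. Antibody cross-reactivity with E2-Q+ <0.1%; detection limit 10 pg/mL. Mean ± SEM.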

[2] = Compound was evaluated for oxidation rate constant in brain homogenate; type: ADME, tissue-based
Method in brief: (§1)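 Male Sprague-Dawley rats were PBS-perfused and their organs homogenized in PBS: brain 2% w/v, liver 1.0% w/v. Compound loss followed by the fall in 360 nm absorbance. Pseudo-first-order rate constant taken from log(A360) versus time. Triplicate runs; half-life given as mean ± SEM.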

[3] = Compound was evaluated for first order half-life in brain homogenate.; type: ADME, tissue-based; method in brief: as §1
[4] = Compound was evaluated for oxidation rate constant in liver homogenate; type: ADME, tissue-based; details: tissue homogenate; method in brief: as §1
Rattus norvegicus [5] = species: Rattus norvegicus; test: Compound was tested in male rats for its effect on the seminal vesicle weight; type: functional; parameters: concentration or dose not given beside the values
Method in brief: (§2)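 Adult male Sprague-Dawley rats (175–200 g) received a single iv tail-vein dose of 0.025 mmol/kg (equal to 5 mg/kg E2-CDS) or DMSO vehicle (0.5 mL/kg). Weighed daily for 14 days. Euthanized at day 14; organ excised and weighed. Expressed as mg per 100 g body weight, mean ± SEM, n=6.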

Rattus norvegicus [6] = species: Rattus norvegicus; test: Compound is tested in male rats for its effect on the pituitary weight; type: functional; parameters: concentration or dose not given beside the values; method in brief: as §2
[7] = Compound was evaluated for first order half-life in liver homogenate.; type: ADME, tissue-based; method in brief: as §1
Rattus norvegicus [8] = species: Rattus norvegicus; test: Compound is tested in male rats for its effect on the prostate weight; type: functional, Prostate gland; parameters: concentration or dose not given beside the values; method in brief: as §2

SMILES | Concentration (Rattus norvegicus [1]) [pg/mL] | k [2] [min⁻¹] | half-life [3] [min] | k [4] [min⁻¹] | Activity (Rattus norvegicus [5]) [%] | Activity (Rattus norvegicus [6]) [%] | half-life [7] [min] | Activity (Rattus norvegicus [8]) [%]
CCCCCCN1C=CCC(C(=O)O[C@H]2CC[C@H]3[C@@H]4CCc5cc(O)ccc5[C@H]4CC[C@]23C)=C1 | 37.4 | 0.00268 | 259 | 0.0123 | 95.66 | 5.28 | 56 | 66.26
CN1C=CCC(C(=O)O[C@H]2CC[C@H]3[C@@H]4CCc5cc(O)ccc5[C@H]4CC[C@]23C)=C1 | 53 | 0.00577 | 121 | 0.0815 | 68.15 | 6.46 | 32 | 35.75
CCN1C=CCC(C(=O)O[C@H]2CC[C@H]3[C@@H]4CCc5cc(O)ccc5[C@H]4CC[C@]23C)=C1 | 37.7 | 0.00353 | 198 | 0.0323 | 70.75 | 6.17 | 22 | 32.06
CC(C)N1C=CCC(C(=O)O[C@H]2CC[C@H]3[C@@H]4CCc5cc(O)ccc5[C@H]4CC[C@]23C)=C1 | 43.6 | 0.0058 | 120 | 0.0263 | 104.62 | 4.86 | 26 | 68.64
C[C@]12CC[C@@H]3c4ccc(O)cc4CC[C@H]3[C@@H]1CC[C@@H]2OC(=O)C1=CN(Cc2ccccc2)C=CC1 | 42 | 0.00238 | 288 | 0.00892 | 97.43 | 4.86 | 79 | 67.38
C[C@]12CC[C@@H]3c4ccc(O)cc4CC[C@H]3[C@@H]1CC[C@@H]2OC(=O)C1=CN(CCCO)C=CC1 | 44.3 | 0.00567 | 123 | 0.0242 | 106.49 | 4.6 | 29 | 75.22
C[C@]12CC[C@@H]3c4ccc(O)cc4CC[C@H]3[C@@H]1CC[C@@H]2O [ESTRADIOL] | 22.2 |  |  |  | 107.36 | 3.88 |  | 62.26
C[C@]12CC[C@@H]3c4ccc(O)cc4CC[C@H]3[C@@H]1CC[C@@H]2OC(=O)C1=CN(CC2CC2)C=CC1 | 40.4 | 0.00611 | 114 | 0.0183 | 97.29 | 4.4 | 38 | 54.31
CCCN1C=CCC(C(=O)O[C@H]2CC[C@H]3[C@@H]4CCc5cc(O)ccc5[C@H]4CC[C@]23C)=C1 | 42.9 | 0.00736 | 94 | 0.0153 | 85.97 | 5.32 | 52 | 46.4
